Reference: ChEMBL document CHEMBL4425095, “Novel Cephalosporins Selectively Active on Nonreplicating Mycobacterium tuberculosis” (J Med Chem, 2016)

Tested on: Mycobacterium tuberculosis
Test: Antibacterial activity against replicating Mycobacterium bovis BCG measured at OD580 = 0.01
Assay type: functional
Conditions: variant bovis BCG
Procedure, shortened: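 Replicating organisms in the paper's earlier-described bacteriologic medium; 200 μL of cells at OD580 0.01 exposed to DMSO vehicle or drug in 96-well plates; growth read by optical density.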

Row | Structure (SMILES) | MIC90
1 | CCCOC(=O)C1=C(C)CS[C@@H]2[C@H](NC(=O)COc3ccccc3)C(=O)N12 | > 100 mg/L
2 | CC1=C(c2nc(C)no2)N2C(=O)[C@@H](NC(=O)COc3ccccc3)[C@H]2SC1 | > 100 mg/L
